For series [1], the target named is T1, Fatty-acid amide hydrolase 1 (Rattus norvegicus) (UniProt P97612).
T1 sequence (whole entry): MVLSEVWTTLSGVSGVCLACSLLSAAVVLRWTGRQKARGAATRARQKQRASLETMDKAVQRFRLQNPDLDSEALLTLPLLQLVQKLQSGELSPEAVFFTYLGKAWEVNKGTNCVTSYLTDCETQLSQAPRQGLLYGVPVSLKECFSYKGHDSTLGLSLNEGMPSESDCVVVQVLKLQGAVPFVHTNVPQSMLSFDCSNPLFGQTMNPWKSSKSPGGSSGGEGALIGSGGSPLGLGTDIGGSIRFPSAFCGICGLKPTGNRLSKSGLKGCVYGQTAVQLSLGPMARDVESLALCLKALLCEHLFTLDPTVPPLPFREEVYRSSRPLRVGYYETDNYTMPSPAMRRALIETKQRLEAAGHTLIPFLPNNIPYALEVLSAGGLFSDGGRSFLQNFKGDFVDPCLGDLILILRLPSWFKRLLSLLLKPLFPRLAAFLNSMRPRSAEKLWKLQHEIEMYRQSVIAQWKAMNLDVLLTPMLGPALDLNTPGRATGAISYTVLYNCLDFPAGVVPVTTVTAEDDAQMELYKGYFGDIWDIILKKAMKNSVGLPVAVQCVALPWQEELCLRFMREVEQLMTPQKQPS
In words: Inhibition of FAAH in rat brain membrane assessed as [14C]anandamide hydrolysis at 50 uM by scintillation counting. The series is classed as cell membranes. The method in brief:
(§1)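 Enzyme source was a rat brain membrane pellet resuspended in 50 mM Tris-HCl, pH 9.0, 70 µg protein per assay. It was incubated with compound (10 or 50 µM) and [14C]anandamide (10000 cpm) for 30 min at 37 °C. After CHCl3/MeOH (1:1) extraction, [14C]ethanolamine in the aqueous phase was counted by scintillation. Points were run in duplicate.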

Series [2] deals with T2, Cannabinoid receptor 1 (Homo sapiens, UniProt P21554). The series can be described thus: Displacement of [3H]CP-55940 from human recombinant CB1 receptor expressed in HEK293 cells at 10 uM. The class given is cell-based.
Series [3] concerns the target T3, Cannabinoid receptor 2 (Homo sapiens, UniProt P34972). In words: Displacement of [3H]CP-55940 from human recombinant CB2 receptor expressed in HEK293 cells at 10 uM. The series is classed as cell-based.
Series [4] concerns the target Prostaglandin G/H synthase 1 (Homo sapiens, UniProt P23219). In words: Inhibition of cyclooxygenase 1 in human whole blood assessed as thromboxane B2 level. The class given is tissue-based. Put shortly: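 Fresh whole blood came from a healthy volunteer free of NSAIDs for 2 weeks. 1 mL aliquots received test agent in DMSO and were left to clot for 1 h at 37 °C. Serum TXB2 was measured by GC-MS/MS, in quadruplicate.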

Series [5] deals with T4, Prostaglandin G/H synthase 1 (Ovis aries) (UniProt P05979).
T4 sequence (whole entry): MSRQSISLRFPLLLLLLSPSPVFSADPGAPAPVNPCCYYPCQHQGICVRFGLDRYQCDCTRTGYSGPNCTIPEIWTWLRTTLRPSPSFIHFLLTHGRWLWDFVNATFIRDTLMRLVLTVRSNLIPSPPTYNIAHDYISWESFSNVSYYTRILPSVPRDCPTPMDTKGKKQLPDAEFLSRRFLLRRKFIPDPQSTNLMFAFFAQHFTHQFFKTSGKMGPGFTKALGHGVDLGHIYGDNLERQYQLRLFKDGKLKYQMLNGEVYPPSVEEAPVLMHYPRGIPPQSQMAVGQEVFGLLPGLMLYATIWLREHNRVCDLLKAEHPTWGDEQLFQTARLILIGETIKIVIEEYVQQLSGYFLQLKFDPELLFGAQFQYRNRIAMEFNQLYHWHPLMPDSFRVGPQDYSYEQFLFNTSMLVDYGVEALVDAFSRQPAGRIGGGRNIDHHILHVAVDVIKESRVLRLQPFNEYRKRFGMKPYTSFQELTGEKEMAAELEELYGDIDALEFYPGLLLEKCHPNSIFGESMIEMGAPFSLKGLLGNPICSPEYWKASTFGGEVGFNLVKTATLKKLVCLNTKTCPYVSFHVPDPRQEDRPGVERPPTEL
In words: Inhibition of ovine cyclooxygenase 1 assessed as prostaglandin F2alpha level at 1 uM by enzyme immunoassay relative to control. The method in brief:
(§2)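 Isolated ovine COX-1 or human recombinant COX-2 was incubated with compound at 1 or 10 µM for 10 min at 37 °C. Buffer was 0.1 M Tris-HCl pH 8.0 with 5 mM EDTA and 2 mM phenol. PGH2 formed was reduced to PGF2α with stannous chloride for quantification. Ketoprofen (10 µM) served as reference; values are means of four experiments.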

For series [6], the target named is T4, Prostaglandin G/H synthase 1 (Ovis aries). The series can be described thus: Inhibition of ovine cyclooxygenase 1 assessed as prostaglandin F2alpha level at 10 uM by enzyme immunoassay relative to control. Put shortly: as §2
Series [7] concerns the target T5, Prostaglandin G/H synthase 2 (Homo sapiens) (UniProt P35354).
T5 sequence (whole entry): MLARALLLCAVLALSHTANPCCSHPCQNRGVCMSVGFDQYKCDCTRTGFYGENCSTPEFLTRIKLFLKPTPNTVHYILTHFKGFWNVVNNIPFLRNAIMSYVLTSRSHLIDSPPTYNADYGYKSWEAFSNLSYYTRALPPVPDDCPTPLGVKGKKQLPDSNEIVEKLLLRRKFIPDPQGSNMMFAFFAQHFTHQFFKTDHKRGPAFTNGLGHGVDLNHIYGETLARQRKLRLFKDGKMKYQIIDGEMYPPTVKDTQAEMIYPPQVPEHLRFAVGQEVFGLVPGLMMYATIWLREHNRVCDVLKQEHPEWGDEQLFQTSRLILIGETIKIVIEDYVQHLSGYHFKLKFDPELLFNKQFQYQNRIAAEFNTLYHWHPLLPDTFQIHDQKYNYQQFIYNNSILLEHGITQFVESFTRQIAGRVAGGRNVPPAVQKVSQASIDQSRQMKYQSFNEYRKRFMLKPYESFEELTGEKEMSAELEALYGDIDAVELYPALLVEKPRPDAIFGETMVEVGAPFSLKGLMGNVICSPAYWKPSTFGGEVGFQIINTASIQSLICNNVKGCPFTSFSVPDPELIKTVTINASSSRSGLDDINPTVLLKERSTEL
In words: Inhibition of human recombinant cyclooxygenase 2 assessed as prostaglandin F2alpha level at 1 uM by enzyme immunoassay relative to control. Put shortly: as §2

The species named for series [8] is Mus musculus. The series can be described thus: Toxicity in C57BL/6 mouse assessed as loss of locomotor behavior. The class given is organism-based. Particulars: in vivo.
For series [9], the system named is Mus musculus. The series can be described thus: Antinociceptive activity against formalin-induced nociceptive behavior in C57BL/6 mouse assessed as mean licking time at 5 mg/kg, ip administered 15 mins prior to formalin challenge measured upto 10 mins relative to control. The class given is functional. Particulars: route intraperitoneal. The method in brief: (§3)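 C57BL/6 mice (n = 6-8 per group) were habituated 15-20 min in an observation chamber with mirrors, then given the compound ip at 6 µL/g in PBS/DMSO. Formalin (5%, 20 µL) went into the dorsal left hind paw 15 min later. Licking of the injected paw was summed over 0-10 min (phase 1) and 15-45 min (phase 2) and expressed as % of the vehicle control. Groups were compared by t test.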

The test system of series [10] is Mus musculus. In words: Antinociceptive activity against formalin-induced nociceptive behavior in C57BL/6 mouse assessed as mean licking time at 10 mg/kg, ip administered 15 mins prior to formalin challenge measured upto 10 mins relative to control. The series is classed as functional. As to conditions: route intraperitoneal. The method in brief: as §3
In series [11] the test system is Mus musculus. The series can be described thus: Antinociceptive activity against formalin-induced nociceptive behavior in C57BL/6 mouse assessed as mean licking time at 50 mg/kg, ip administered 15 mins prior to formalin challenge measured upto 10 mins relative to control. The series is classed as functional. As to conditions: route intraperitoneal. The method in brief: as §3

The test system of series [12] is Mus musculus. The series can be described thus: Antinociceptive activity against formalin-induced nociceptive behavior in C57BL/6 mouse assessed as mean licking time at 5 mg/kg, ip administered 15 mins prior to formalin challenge measured after 15 to 45 mins relative to control. Particulars: route intraperitoneal. The series is classed as functional. The method in brief:
as §3

For series [13], the system named is Mus musculus. In words: Antinociceptive activity against formalin-induced nociceptive behavior in C57BL/6 mouse assessed as mean licking time at 10 mg/kg, ip administered 15 mins prior to formalin challenge measured after 15 to 45 mins relative to control. The series is classed as functional. As to conditions: route intraperitoneal. The method in brief: as §3

In series [14] the test system is Mus musculus. The series can be described thus: Antinociceptive activity against formalin-induced nociceptive behavior in C57BL/6 mouse assessed as mean licking time at 50 mg/kg, ip administered 15 mins prior to formalin challenge measured after 15 to 45 mins relative to control. The class given is functional. As to conditions: route intraperitoneal. Put shortly:
as §3

Series [15] has as its target T5, Prostaglandin G/H synthase 2 (Homo sapiens). The series can be described thus: Inhibition of human recombinant cyclooxygenase 2 assessed as prostaglandin F2alpha level at 10 uM by enzyme immunoassay relative to control. Put shortly:
as §2

Series [16] addresses T6, Prostaglandin G/H synthase 2 (Homo sapiens, UniProt P35354).
T6 sequence (P35354 whole entry): T5 sequence (whole entry)
The series can be described thus: Inhibition of cyclooxygenase 2 in human whole blood assessed as prostaglandin E2 level.

The target in series [17] is T2, Cannabinoid receptor 1. In words: Displacement of [3H]CP-55940 from human recombinant CB1 receptor expressed in HEK293 cells. The class given is cell-based. The method in brief: (§4)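 Membranes were from HEK-293 cells overexpressing human CB1 or CB2, with [3H]CP-55,940 as radioligand (Kd 0.18 nM CB1, 0.31 nM CB2). Test compound (1 nM-10 µM) was incubated 90 min at 30 °C. Displaced radioligand was counted by scintillation. Ki came from IC50 via Cheng-Prusoff, with triplicate points; single-concentration screens were run in duplicate.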

Series [18] addresses T3, Cannabinoid receptor 2. In words: Displacement of [3H]CP-55940 from human recombinant CB2 receptor expressed in HEK293 cells. The series is classed as cell-based. Put shortly: as §4
The target in series [19] is T1, Fatty-acid amide hydrolase 1 (Rattus norvegicus). The series can be described thus: Inhibition of FAAH in rat brain membrane assessed as [14C]anandamide hydrolysis at 10 uM by scintillation counting. The class given is cell membranes. Put shortly:
as §1

The source made the active and inactive calls. No cut-off for these calls is given here.

T2 sequence (P21554 whole entry): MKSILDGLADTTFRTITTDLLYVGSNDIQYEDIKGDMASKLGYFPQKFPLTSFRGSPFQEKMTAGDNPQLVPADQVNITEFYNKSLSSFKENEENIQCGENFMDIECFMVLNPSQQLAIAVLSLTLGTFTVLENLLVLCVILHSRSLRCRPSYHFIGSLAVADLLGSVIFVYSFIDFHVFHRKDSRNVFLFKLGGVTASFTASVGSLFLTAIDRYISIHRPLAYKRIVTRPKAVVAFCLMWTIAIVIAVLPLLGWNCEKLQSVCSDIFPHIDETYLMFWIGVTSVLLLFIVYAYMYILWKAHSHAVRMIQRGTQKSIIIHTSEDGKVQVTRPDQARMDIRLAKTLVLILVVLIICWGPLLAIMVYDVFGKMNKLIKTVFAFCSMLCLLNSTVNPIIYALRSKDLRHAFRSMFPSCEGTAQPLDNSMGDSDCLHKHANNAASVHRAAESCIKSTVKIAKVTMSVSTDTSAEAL
T3 sequence (P34972 whole entry): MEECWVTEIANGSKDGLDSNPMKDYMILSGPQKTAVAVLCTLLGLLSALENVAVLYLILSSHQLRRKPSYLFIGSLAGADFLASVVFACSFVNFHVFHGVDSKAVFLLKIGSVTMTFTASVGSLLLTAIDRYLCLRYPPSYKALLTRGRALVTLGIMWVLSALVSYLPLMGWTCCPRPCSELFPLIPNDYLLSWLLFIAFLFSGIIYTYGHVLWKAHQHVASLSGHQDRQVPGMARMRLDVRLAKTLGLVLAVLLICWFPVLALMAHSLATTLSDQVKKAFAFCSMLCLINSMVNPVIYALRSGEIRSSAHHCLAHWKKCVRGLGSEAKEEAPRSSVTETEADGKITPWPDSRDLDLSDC
Prostaglandin G/H synthase 1, sequence (P23219 whole entry): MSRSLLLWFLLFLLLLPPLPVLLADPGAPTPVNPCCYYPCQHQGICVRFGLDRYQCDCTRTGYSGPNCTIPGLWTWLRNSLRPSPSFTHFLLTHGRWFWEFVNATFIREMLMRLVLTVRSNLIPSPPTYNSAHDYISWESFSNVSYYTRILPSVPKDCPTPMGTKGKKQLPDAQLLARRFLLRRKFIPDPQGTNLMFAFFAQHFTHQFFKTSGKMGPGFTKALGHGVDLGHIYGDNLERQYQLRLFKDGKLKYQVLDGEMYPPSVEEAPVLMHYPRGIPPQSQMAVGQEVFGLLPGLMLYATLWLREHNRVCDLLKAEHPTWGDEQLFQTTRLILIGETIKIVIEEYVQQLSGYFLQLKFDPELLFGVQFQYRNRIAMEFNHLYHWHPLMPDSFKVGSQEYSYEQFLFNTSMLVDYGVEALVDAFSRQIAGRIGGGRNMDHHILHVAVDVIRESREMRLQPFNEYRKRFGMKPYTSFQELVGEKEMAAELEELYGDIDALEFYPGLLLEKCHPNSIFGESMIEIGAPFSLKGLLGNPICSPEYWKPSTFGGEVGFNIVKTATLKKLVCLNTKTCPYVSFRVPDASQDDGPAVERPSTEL

Regarding `CC(=O)Nc1ccc2[nH]ncc2c1`, the inhibition in [1] was determined as 4%; in series [5] it was 97%; in series [6] it was 92%; in [7], 80%; in series [15], 70%. For the same compound, the Activity on Cannabinoid receptor 1 [2] was 1%; on Cannabinoid receptor 2 [3], 12%; in the series filed under Mus musculus [8] it was “Non-toxic”; in the series with Mus musculus [9] it was 105%; in the series with Mus musculus [10], 142%; with Mus musculus [11], 29%. The results for the Activity with Mus musculus [12], in the series with Mus musculus [13] and in the series on Mus musculus [14] were 94%, 73% and 38%, respectively. The result in [4] was inactive. The 50% inhibitory concentration (IC50) in [16] amounted to 107 µM.

As for `CCCCC/C=C\C/C=C\C/C=C\C/C=C\CCCC(=O)Nc1ccc(O)c(OC)c1`, the Ki was 1.4 µM at Cannabinoid receptor 1 [17] and 1 µM on Cannabinoid receptor 2 [18]. For the same compound, the inhibition in [1] amounted to 62%; in series [19], 23%.

With `CCCCC/C=C\C/C=C\C/C=C\C/C=C\CCCC(=O)Nc1ccc(O)cc1`, the values for the Ki at Cannabinoid receptor 1 [17] and at Cannabinoid receptor 2 [18] were 1.5 µM and 1.3 µM, respectively. Also, the inhibition is 55% in series [1] and 15% in [19].

Regarding `CC(C(=O)O)c1cccc(C(=O)c2ccccc2)c1` (stereo unspecified), the inhibition was 16% in [6] and 41% in [15].

For the origin of these results see ChEMBL document CHEMBL1151744, “New analgesics synthetically derived from the paracetamol metabolite N-(4-hydroxyphenyl)-(5Z,8Z,11Z,14Z)-icosatetra-5,8,11,14-enamide” (J Med Chem, 2008).
